Measurements from ChEMBL document CHEMBL1136288, “A catch-and-release strategy for the combinatorial synthesis of 4-acylamino-1,3-thiazoles as potential CDK5 inhibitors” (Bioorg Med Chem Lett, 2003).

What was measured:
[1] = molecular target: Cyclin-dependent kinase 2/cyclin A (Homo sapiens, UniProt P24941); assay: Ability to inhibit cyclin-dependent kinase 2-cyclin A.; type: protein-complex assay
Method in brief: (§1)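 CDK5/GST-p25 was at 0.5 nM and CDK2/GST-cyclin A at 4 nM. Incubated 30 min at 37 °C, stopped with streptavidin SPA beads/EDTA, and counted. IC50 came from a sigmoidal dose-response fit, averaged when repeated.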

[2] = molecular target: T1, Cyclin-dependent kinase 5/CDK5 activator 1 (Homo sapiens, UniProt Q00535); assay: Ability to inhibit Cyclin-dependent kinase 5-p35.; type: protein-complex assay; method in brief: as §1
[3] = Specificity for CDK5 over Cyclin-dependent kinase 2-cyclin A
[4] = molecular target: T1, Cyclin-dependent kinase 5/CDK5 activator 1; assay: Inhibition of Tau Protein Kinase II (TPK II); type: protein-complex assay; method in brief: as §1
[5] = molecular target: T2, Cyclin-dependent kinase 5/CDK5 activator 1 (Homo sapiens) (UniProt Q00535+Q15078); assay: Inhibition of Cyclin-dependent kinase 5-p35nck5a; type: protein-complex assay; conditions: concentration not given here; method in brief: as §1
[6] = molecular target: T2, Cyclin-dependent kinase 5/CDK5 activator 1 (Homo sapiens); assay: Inhibition of Cyclin-dependent kinase 5-p35nck5a at 20 uM; type: protein-complex assay

T1 sequence (Q00535 whole entry): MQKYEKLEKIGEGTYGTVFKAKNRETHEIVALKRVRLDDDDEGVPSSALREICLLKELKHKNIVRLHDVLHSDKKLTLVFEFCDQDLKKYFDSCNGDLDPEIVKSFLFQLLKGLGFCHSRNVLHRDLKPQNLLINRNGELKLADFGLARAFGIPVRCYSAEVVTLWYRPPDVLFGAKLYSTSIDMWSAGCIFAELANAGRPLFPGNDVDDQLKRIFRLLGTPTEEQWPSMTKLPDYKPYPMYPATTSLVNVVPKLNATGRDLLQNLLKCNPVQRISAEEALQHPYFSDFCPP
T1 sequence (Q15078 whole entry, further chain): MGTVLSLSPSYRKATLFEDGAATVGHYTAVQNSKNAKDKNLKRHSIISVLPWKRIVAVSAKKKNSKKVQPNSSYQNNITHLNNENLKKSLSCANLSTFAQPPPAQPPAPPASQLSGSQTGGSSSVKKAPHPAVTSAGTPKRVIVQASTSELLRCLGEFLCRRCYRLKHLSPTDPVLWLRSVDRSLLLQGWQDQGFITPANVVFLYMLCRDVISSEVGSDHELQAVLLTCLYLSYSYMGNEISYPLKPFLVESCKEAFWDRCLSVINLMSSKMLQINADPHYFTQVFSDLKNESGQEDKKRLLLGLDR
T2 sequence (Q00535 whole entry): as the sequence (Q00535 whole entry) above
T2 sequence (Q15078 99-307 partner limits assumed): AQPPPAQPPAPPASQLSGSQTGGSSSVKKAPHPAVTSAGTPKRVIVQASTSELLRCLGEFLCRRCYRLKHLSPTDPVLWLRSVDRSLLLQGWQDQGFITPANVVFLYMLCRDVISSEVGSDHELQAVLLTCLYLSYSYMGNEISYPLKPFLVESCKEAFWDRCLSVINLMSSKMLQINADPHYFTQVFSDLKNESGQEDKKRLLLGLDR

IC50 [1] [µM]	IC50 [2] [µM]	SMILES	also measured
> 100	9	CONC(=O)Nc1csc(Cc2c(Cl)cccc2Cl)n1	
10	30	O=C(Nc1csc(-c2cccs2)n1)NN1CCOCC1	
10	1	O=C(Nc1csc(Cc2c(Cl)cccc2Cl)n1)NN1CCOCC1	IC50 [3]: 10 µM; Ki [4]: 0.5 µM
40	6	C=CCONC(=O)Nc1csc(Cc2c(Cl)cccc2Cl)n1	
90	6	CS(=O)(=O)Cc1nc(NC(=O)NOc2ccccc2)cs1	
10	4	CN(C)NC(=O)Nc1csc(Cc2c(Cl)cccc2Cl)n1	
	> 100	CNNC(=O)Nc1csc(Cc2c(Cl)cccc2Cl)n1	
70	10	O=C(Nc1csc(Cc2c(Cl)cccc2Cl)n1)NN1CCCCCC1	
10	30	O=C(Nc1csc(-c2ccccc2Cl)n1)NN1CCOCC1	
	> 100	CNN(C)C(=O)Nc1csc(Cc2c(Cl)cccc2Cl)n1	
90	3	O=C(NOC1CCCCO1)Nc1csc(Cc2c(Cl)cccc2Cl)n1 (stereo unspecified)	
20	5	CCONC(=O)Nc1csc(Cc2c(Cl)cccc2Cl)n1	
	> 100	CCc1nc(NC(=O)NN2CCOCC2)cs1	
6	9	O=C(Nc1csc(-c2ccccc2)n1)NN1CCOCC1	
	> 100	O=C(NOCc1c(F)c(F)c(F)c(F)c1F)Nc1csc(Cc2c(Cl)cccc2Cl)n1	
	> 100	Cc1ccc(-c2nc(NC(=O)NN3CCOCC3)cs2)cc1	
> 100	20	O=C(NOc1ccccc1)Nc1csc(Cc2ccccc2)n1	
> 100	80	O=C(Nc1csc(COc2ccccc2)n1)NN1CCOCC1	
30	6	O=C(Nc1csc(Cc2c(Cl)cccc2Cl)n1)NN1CCCCC1	
> 100	55	O=C(Nc1csc(Cc2ccccc2)n1)NN1CCOCC1	

IC50 [1] [µM]	IC50 [2] [µM]	SMILES	also measured
> 100	16	Cc1cccc(-c2nc(NC(=O)NOc3ccccc3)cs2)c1	
	> 100	COC[C@H]1CCCN1NC(=O)Nc1csc(Cc2c(Cl)cccc2Cl)n1	
		O=C(Nc1csc(Cc2ccccc2Cl)n1)NN1CCOCC1	inhibition [5]: 30%
	> 100	NNC(=O)Nc1csc(Cc2c(Cl)cccc2Cl)n1	
30	30	O=C(Nc1csc(CSc2ccccc2)n1)NN1CCOCC1	
		O=C(Nc1csc(Cc2ccc(Br)cc2)n1)NN1CCOCC1	inhibition [5]: 26%
60	10	CN(NC(=O)Nc1csc(Cc2c(Cl)cccc2Cl)n1)c1ccccc1	
		CS(=O)(=O)Cc1nc(NC(=O)NN2CCOCC2)cs1	inhibition [5]: 35%
	> 100	O=C(Nc1csc(-c2ccc(Cl)cc2)n1)NN1CCOCC1	
15	1	CC(C)(C)ONC(=O)Nc1csc(Cc2c(Cl)cccc2Cl)n1	
5	10	O=C(Nc1csc(CS(=O)(=O)c2ccccn2)n1)NN1CCOCC1	
20	30	COc1ccc(OCc2nc(NC(=O)NN3CCOCC3)cs2)cc1	
35	8	O=C(NOc1ccccc1)Nc1csc(-c2ccccc2)n1	
	> 100	O=C(Nc1csc(Cc2c(Cl)cccc2Cl)n1)NN(Cc1ccccc1)Cc1ccccc1	
20	30	Cc1cccc(-c2nc(NC(=O)NN3CCOCC3)cs2)c1	
	> 100	O=C(NNc1ccccc1)Nc1csc(Cc2c(Cl)cccc2Cl)n1	
		O=C(NOCc1ccccc1)Nc1csc(Cc2c(Cl)cccc2Cl)n1	inhibition [6]: 40%
> 100	0.9	O=C(NOc1ccccc1)Nc1csc(Cc2c(Cl)cccc2Cl)n1	
20	3	O=C(Nc1csc(Cc2c(Cl)cccc2Cl)n1)NN1CCCC1	
